Reference: ChEMBL document CHEMBL4831480, “Identification of First-in-Class Inhibitors of Kallikrein-Related Peptidase 6 That Promote Oligodendrocyte Differentiation” (J Med Chem, 2021)

How the values were obtained:
Caspase-3 (Homo sapiens) = molecular target: T1, Caspase-3 (Homo sapiens) (UniProt P42574); experiment: Inhibition of Caspase-3 (unknown origin) assessed as inhibition of release of AMC fluorescent product using Ac-DEVD-AMC as substrate at 10 uM incubated for 30 mins by microplate reader relative to control
T1 sequence (whole entry): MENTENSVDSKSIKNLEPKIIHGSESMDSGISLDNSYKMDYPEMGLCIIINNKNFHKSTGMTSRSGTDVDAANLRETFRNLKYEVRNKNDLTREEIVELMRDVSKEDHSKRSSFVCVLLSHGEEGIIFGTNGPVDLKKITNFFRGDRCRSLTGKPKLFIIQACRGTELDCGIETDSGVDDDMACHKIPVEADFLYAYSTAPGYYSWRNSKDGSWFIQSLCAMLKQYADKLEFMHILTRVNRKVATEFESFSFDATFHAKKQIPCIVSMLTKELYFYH
Procedure, shortened: (§1)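 Each inhibitor at 10 μM was preincubated 15 min at 37 °C with the protease at an optimized concentration in its own buffer. Reaction started with AMC substrate: Ac-VDVAD-AMC 25 μM (caspase-2), Ac-DEVD-AMC 10 μM (caspase-3), Ac-VEID-AMC 100 μM (caspase-6), Z-LR-AMC 50 μM (cathepsin L), Z-GGR-AMC 100 μM (tPA). Read for 30 min at 37 °C; % inhibition from initial rates versus DMSO; 3 independent experiments.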

Homo sapiens = species: Homo sapiens; experiment: Inhibition of Matriptase (unknown origin) assessed as inhibition of release of AMC fluorescent product using […] as substrate at 10 uM incubated for 30 mins by microplate reader relative to control
[1] = molecular target: Kallikrein-5 (Homo sapiens) (UniProt Q9Y337); experiment: Inhibition of KLK5 (unknown origin) assessed as inhibition of release of AMC fluorescent product using H-VPR-AMC as substrate at 10 uM incubated for 30 mins by microplate reader relative to control
Chain of Kallikrein-5 (Homo sapiens) (Q9Y337 whole entry): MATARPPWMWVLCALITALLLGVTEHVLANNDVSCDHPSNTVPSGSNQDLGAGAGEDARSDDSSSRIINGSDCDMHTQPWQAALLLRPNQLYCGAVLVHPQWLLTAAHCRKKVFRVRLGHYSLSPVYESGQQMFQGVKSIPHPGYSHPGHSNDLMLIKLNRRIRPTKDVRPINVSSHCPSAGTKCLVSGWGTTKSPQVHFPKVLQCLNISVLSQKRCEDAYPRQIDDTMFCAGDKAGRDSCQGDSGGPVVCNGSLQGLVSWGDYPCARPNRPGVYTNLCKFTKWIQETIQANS

Kallikrein-1 = Kallikrein-1 (Homo sapiens, UniProt P06870); experiment: Inhibition of KLK1 (unknown origin) assessed as release of AMC fluorescent product using H-PFR-AMC as substrate incubated for 30 mins by microplate reader
Chain of Kallikrein-1 (P06870 whole entry): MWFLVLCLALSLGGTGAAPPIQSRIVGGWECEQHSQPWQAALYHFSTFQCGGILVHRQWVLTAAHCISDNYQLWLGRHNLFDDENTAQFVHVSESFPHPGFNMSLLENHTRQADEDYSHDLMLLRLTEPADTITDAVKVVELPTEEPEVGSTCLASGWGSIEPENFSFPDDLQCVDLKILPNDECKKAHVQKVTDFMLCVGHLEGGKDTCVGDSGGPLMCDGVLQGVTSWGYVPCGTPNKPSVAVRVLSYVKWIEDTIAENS

Trypsin (Homo sapiens) = Trypsin (Homo sapiens) (UniProt P07477+P07478+P35030); experiment: Inhibition of Trypsin (unknown origin) assessed as inhibition of release of AMC fluorescent product using […] as substrate at 10 uM incubated for 30 mins by microplate reader relative to control; format: protein assay
Caspase-2 (Homo sapiens) = molecular target: T2, Caspase-2 (Homo sapiens) (UniProt P42575); experiment: Inhibition of Caspase-2 (unknown origin) assessed as inhibition of release of AMC fluorescent product using Ac-VDVAD-AMC as substrate at 10 uM incubated for 30 mins by microplate reader relative to control; procedure, shortened: as §1
T2 sequence (whole entry): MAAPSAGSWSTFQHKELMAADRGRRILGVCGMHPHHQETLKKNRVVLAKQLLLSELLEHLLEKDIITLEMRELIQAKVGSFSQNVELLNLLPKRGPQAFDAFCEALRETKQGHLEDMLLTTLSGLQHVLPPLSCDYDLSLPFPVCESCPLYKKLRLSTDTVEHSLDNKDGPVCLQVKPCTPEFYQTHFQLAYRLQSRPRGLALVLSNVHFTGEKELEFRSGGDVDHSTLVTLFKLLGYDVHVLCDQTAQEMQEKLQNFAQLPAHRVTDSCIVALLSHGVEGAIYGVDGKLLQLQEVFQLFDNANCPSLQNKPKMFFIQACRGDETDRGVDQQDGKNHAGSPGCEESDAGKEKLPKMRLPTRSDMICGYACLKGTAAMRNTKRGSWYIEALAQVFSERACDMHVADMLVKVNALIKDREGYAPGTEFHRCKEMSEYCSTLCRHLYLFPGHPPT

Caspase-6 (Homo sapiens) = molecular target: T3, Caspase-6 (Homo sapiens) (UniProt P55212); experiment: Inhibition of Caspase-6 (unknown origin) assessed as inhibition of release of AMC fluorescent product using Ac-VEID-AMC as substrate at 10 uM incubated for 30 mins by microplate reader relative to control; procedure, shortened: as §1
T3 sequence (whole entry): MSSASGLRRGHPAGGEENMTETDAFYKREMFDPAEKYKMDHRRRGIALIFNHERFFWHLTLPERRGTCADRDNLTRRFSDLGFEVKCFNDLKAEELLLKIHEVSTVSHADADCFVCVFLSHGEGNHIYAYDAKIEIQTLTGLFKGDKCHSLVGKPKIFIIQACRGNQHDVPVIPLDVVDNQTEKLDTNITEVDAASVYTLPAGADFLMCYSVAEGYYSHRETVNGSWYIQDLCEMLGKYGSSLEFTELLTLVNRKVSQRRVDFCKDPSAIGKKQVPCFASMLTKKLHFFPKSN

[2] = molecular target: Procathepsin L (Homo sapiens) (UniProt P07711); experiment: Inhibition of Cathepsin L (unknown origin) assessed as inhibition of release of AMC fluorescent product using Z-LR-AMC as substrate at 10 uM incubated for 30 mins by microplate reader relative to control; procedure, shortened: as §1
Chain of Procathepsin L (Homo sapiens) (P07711 114-333 limits assumed): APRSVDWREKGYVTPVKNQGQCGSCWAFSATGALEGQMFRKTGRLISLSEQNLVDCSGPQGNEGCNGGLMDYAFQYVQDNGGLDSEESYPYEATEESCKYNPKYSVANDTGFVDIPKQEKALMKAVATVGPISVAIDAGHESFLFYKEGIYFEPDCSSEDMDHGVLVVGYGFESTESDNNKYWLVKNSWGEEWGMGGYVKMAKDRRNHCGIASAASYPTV

[3] = molecular target: T4, Kallikrein-8 (Homo sapiens) (UniProt O60259); experiment: Inhibition of KLK8 (unknown origin) assessed as inhibition of release of AMC fluorescent product using H-VPR-AMC as substrate at 10 uM incubated for 30 mins by microplate reader relative to control
T4 sequence (whole entry): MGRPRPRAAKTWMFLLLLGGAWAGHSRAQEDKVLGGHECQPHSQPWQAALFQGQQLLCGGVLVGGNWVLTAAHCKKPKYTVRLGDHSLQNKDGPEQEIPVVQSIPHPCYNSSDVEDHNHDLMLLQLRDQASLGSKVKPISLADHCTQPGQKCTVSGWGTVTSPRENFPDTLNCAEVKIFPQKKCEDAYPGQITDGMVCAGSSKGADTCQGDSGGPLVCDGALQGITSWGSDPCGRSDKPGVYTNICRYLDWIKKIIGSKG

[4] = molecular target: T5, Kallikrein-13 (Homo sapiens) (UniProt Q9UKR3); experiment: Inhibition of KLK13 (unknown origin) assessed as inhibition of release of AMC fluorescent product using H-VPR-AMC as substrate at 10 uM incubated for 30 mins by microplate reader relative to control
T5 sequence (whole entry): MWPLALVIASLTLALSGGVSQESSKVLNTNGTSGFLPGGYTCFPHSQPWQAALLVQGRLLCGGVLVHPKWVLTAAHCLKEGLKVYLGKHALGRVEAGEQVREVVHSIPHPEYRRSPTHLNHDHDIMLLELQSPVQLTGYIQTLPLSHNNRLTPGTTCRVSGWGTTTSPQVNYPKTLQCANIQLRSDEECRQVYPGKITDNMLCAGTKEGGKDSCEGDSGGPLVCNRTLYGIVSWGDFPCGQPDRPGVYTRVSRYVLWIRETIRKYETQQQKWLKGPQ

[5] = molecular target: Kallikrein-4 (Homo sapiens) (UniProt Q9Y5K2); experiment: Inhibition of KLK4 (unknown origin) assessed as inhibition of release of AMC fluorescent product using H-VPR-AMC as substrate at 10 uM incubated for 30 mins by microplate reader relative to control
Chain of Kallikrein-4 (Homo sapiens) (Q9Y5K2 whole entry): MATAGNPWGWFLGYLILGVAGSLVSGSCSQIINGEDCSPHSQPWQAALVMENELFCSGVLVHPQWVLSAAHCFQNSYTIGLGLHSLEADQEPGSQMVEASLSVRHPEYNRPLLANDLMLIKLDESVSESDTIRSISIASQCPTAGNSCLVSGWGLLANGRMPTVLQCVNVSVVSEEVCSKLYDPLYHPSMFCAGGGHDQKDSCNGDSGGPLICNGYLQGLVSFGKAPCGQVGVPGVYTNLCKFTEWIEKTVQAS

| inhibition (Caspase-3 (Homo sapiens)) [%] | inhibition (Homo sapiens) [%] | inhibition [1] [%] | IC50 (Kallikrein-1) [µM] | inhibition (Trypsin (Homo sapiens)) [%] | inhibition (Caspase-2 (Homo sapiens)) [%] | inhibition (Caspase-6 (Homo sapiens)) [%] | inhibition [2] [%] | inhibition [3] [%] | inhibition [4] [%] | inhibition [5] [%] | SMILES |
| --- | --- | --- | --- | --- | --- | --- | --- | --- | --- | --- | --- |
| 13 | 13 | 24 | 8.4 | 91 | 15 | 12 | 1 | 58 | 15 | 45 | CC(C)c1ccc(C(=O)Nc2ccc(CN)cc2)c(O)c1 |
| 11 | 0 | 35 | 38.6 | 5 | 5 | 13 | 20 | 16 | 5 | 0 | CC(C)(C)c1ccc(O)c(C(=O)Nc2ccc(CN)cc2)c1.Cl |
| 0 | 0 | 5 | 26.3 | 15 | 0 | 5 | 32 | 34 | 10 | 0 | Cc1ccc(C(=O)Nc2ccc(CN)cc2)c(O)c1.Cl |

Further lines, the compound ahead of its results:

| SMILES | inhibition (Caspase-3 (Homo sapiens)) [%] | inhibition (Homo sapiens) [%] | inhibition [1] [%] | IC50 (Kallikrein-1) [µM] | inhibition (Trypsin (Homo sapiens)) [%] | inhibition (Caspase-2 (Homo sapiens)) [%] | inhibition (Caspase-6 (Homo sapiens)) [%] | inhibition [2] [%] | inhibition [3] [%] | inhibition [4] [%] | inhibition [5] [%] |
| --- | --- | --- | --- | --- | --- | --- | --- | --- | --- | --- | --- |
| Cl.NCc1ccc(NC(=O)c2ccc3ccccc3c2O)cc1 | 10 | 29 | 22 | 21.3 | 34 | 30 | 56 | 30 | 22 | 2 | 14 |
| Cl.NCc1ccc(NC(=O)c2cc3ccccc3cc2O)cc1 | 5 | 8 | 4 | 5.1 | 25 | 4 | 40 | 25 | 61 | 19 | 2 |
| COc1ccc2c(O)c(C(=O)Nc3ccc(CN)cc3)ccc2c1 | 3 | 37 | 31 | 16.1 | 41 | 14 | 70 | 28 | 45 | 0 | 3 |
| Cc1ccc2ccc(C(=O)Nc3ccc(CN)cc3)c(O)c2c1 | 10 | 0 | 0 | 49.4 | 32 | 8 | 31 | 27 | 53 | 12 | 6 |
